# Biological target: T1, Macrophage migration inhibitory factor (Homo sapiens, UniProt P14174)
# T1 sequence (P14174 whole entry): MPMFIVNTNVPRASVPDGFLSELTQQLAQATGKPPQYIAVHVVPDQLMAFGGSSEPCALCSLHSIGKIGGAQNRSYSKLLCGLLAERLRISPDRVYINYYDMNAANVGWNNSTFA
# Experiment: Inhibition of human MIF
# Conditions: not given; call rule not given here
row,SMILES,Ki
1,COc1cccc(Oc2cc(C)nc(N3CCOCC3)c2)c1,Not Active

# Same assay, conditions: read-out: Ki
row,SMILES,Ki [µM]
1,Cc1cc(Oc2cccc(O)c2)cc(-c2ccccc2)n1,101
2,COc1ccc(-c2cc(Oc3cc(C)cc(OC)c3)cc(C)n2)cc1,270

# Biological target: T2, Macrophage migration inhibitory factor homologue (Plasmodium falciparum (isolate 3D7), UniProt Q8I5C5)
# T2 sequence (Q8I5C5 whole entry): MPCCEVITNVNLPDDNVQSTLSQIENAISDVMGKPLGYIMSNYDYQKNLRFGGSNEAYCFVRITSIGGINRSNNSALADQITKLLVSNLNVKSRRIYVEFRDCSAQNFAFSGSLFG
# Experiment: Inhibition of recombinant Plasmodium falciparum MIF expressed in Escherichia coli BL21 (DE3) assessed as ketonization of enol form of 4-HPP substrate after 10 mins
# Conditions: not given
# How it was run: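 PfMIF (75 nM trimer) in 25 mM potassium phosphate pH 7.4, preincubated 10 min with inhibitor at 1.5, 5 and 10 μM; DMSO vehicle 1% final. Started by adding enol 4-HPP (dissolved in absolute EtOH, stored −20°C) at varied concentrations. Enol-to-keto conversion read as fall in absorbance at 306 nm over 90 s; Ki values derived.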
Ki,SMILES,IC50 [µM]
Not Active,Oc1cccc(Oc2ccc(-c3cccc(O)c3)cc2)c1,
Not Active,COc1ccc(-c2ccc(Oc3cccc(OC)c3)cc2)cc1,
Not Active,O=C(O)c1ccccc1C(=O)Nc1ncccc1OCc1ccc(Cl)c(Cl)c1,
Not Active,CC(=O)c1ccc(-c2ccc(C(=O)N3CCC(C(N)=O)CC3)o2)cc1,
Not Active,COc1ccc(-c2ccc(Oc3cccc(OC)c3)cn2)cc1,
Not Active,Oc1ccc(-c2ccc(Oc3cccc(O)c3)cc2)cc1,
Not Active,Cc1cc(O)cc(Oc2ccnc(-c3ccc(O)cc3)c2)c1,
Not Active,CN1C(=O)N[C@@H](c2ccccc2)C2=C1CN(c1cccc(C(=O)O)c1)C2=O,
Not Active,COc1ccc(C(=O)c2oc3ccccc3c2NC(=O)C(C)C)cc1Cl,
Not Active,CCc1ccc(CNc2ccc(S(N)(=O)=O)cc2)cc1,
Not Active,COc1cccc(Oc2ccc(-c3ccc(OC)c(OC)c3)cc2)c1,
Not Active,CC1(C)CC(=O)C=C(Nc2ccc(S(N)(=O)=O)cc2)C1,
,CC(=O)O[C@@H]1C[C@H]2C(C)(C)C(=O)C=C[C@]2(C)[C@H]2CC[C@@]3(C)[C@H](c4ccoc4)C(=O)[C@H]4O[C@]43[C@@]21C [EPOXYAZADIRADIONE],10
Not Active,Oc1cccc(Oc2ccc(-c3ccc(O)c(O)c3)cc2)c1,
Not Active,O=C1C(=O)N(CNc2ccc3ccccc3c2)c2ccccc21,
Not Active,CNC(=O)c1cccc2cccc(Sc3ccccc3C(=O)O)c12,
Not Active,CCC[C@H](C(=O)Nc1ccc(F)c(F)c1F)c1ccccc1,

SMILES,Ki,IC50 [µM]
CCc1ccc([C@H]2C[C@H](c3cccc(C)c3)n3ncnc3N2)cc1,Not Active,
COc1ccc(-c2cc(Oc3cccc(OC)c3)ccn2)cc1,Not Active,
COc1ccc(NC(=O)[C@H]2CCC(C)=C(C)[C@@H]2C(=O)O)c(N2CCOCC2)n1,Not Active,
O=C(NCc1ccc(F)cc1F)Nc1cnccc1C(F)(F)F,Not Active,
COc1ccc(Oc2cc(C)nc(-c3ccccc3)n2)cc1,Not Active,
O=C(O)c1ccccc1C(=O)N(Cc1cccnc1)Cc1ccc(Cl)cc1Cl,Not Active,

# Same assay, conditions: read-out: Ki
row,SMILES,Ki [µM]
1,COc1cccc(Oc2ccc(-c3cccc(OC)c3)nc2)c1,57.2
2,Cc1cc(Oc2cccc(O)c2)cc(-c2ccccc2)n1,0.039
3,Cc1cc(Oc2ccc(O)cc2)nc(-c2ccccc2)n1,93.3
4,Oc1cccc(Oc2c(F)c(N3CCOCC3)nc(F)c2Cl)c1,15.5
5,Oc1cccc(Oc2c(F)c(F)nc(N3CCOCC3)c2F)c1,8.6
6,COc1cccc(Oc2cc(C)nc(-c3ccccc3)c2)c1,7.7
7,Oc1cccc(Oc2ccnc(N3CCOCC3)c2)c1,43.4
8,COc1cc(C)cc(Oc2ccnc(N3CCOCC3)c2)c1,5.6
9,Oc1cccc(Oc2ccc(-c3cccc(O)c3)nc2)c1,6.9
10,O=C1N=C(Nc2cccc(O)c2)S/C1=C\c1cccc(O)c1,20.6
11,Cc1cc(Oc2cccc(O)c2)nc(-c2ccccc2)n1,19.3
12,NC(=O)CSC1=Nc2ccccc2C2=N[C@H](Cc3c[nH]c4ccccc34)C(=O)N12,25.4
13,COc1cccc(Oc2cc(C)nc(N3CCOCC3)c2)c1,0.043
14,COc1cccc(Oc2cc(C)nc(-c3ccccc3)n2)c1,5.5
15,Oc1cccc(Oc2c(F)c(F)nc(N3CCCCC3)c2F)c1,28.6
16,COc1ccc(-c2nnc3ccc(Oc4cccc(O)c4)nn23)cc1,122
17,COc1cc(C)cc(Oc2cc(C)nc(N3CCOCC3)c2)c1,1.2
18,Cc1cc(Oc2cccc(C#N)c2)cc(N2CCOCC2)n1,11.3
19,COc1ccc(-c2cc(Oc3cc(C)cc(OC)c3)cc(C)n2)cc1,0.038
20,Oc1ccc(-c2ccc(Oc3cccc(O)c3)cn2)cc1,67.6
21,COc1cc(Cl)cc(Oc2ccnc(N3CCOCC3)c2)c1,2.6
22,COc1cc(OC)cc(Oc2ccnc(N3CCOCC3)c2)c1,122
23,Cc1cc(Oc2cccc(C#N)c2)nc(-c2ccccc2)n1,1.6
24,COc1cccc(Oc2ccnc(N3CCOCC3)c2)c1,22.9
25,CCOc1cccc(Oc2ccnc(N3CCOCC3)c2)c1,6.9
26,Oc1ccc(-c2cc(Oc3cccc(O)c3)ccn2)cc1,3
27,NS(=O)(=O)c1ccc(NC2=CC(=O)C(=O)c3ccccc32)cc1,99
28,COc1ccc(-c2cc(Oc3cc(C)cc(OC)c3)ccn2)cc1,0.37
29,CCOc1cccc(Oc2cc(C)nc(N3CCOCC3)c2)c1,7.2
30,N#Cc1cccc(Oc2ccc(-c3cccc(O)c3)nc2)c1,0.37

# — ChEMBL document CHEMBL2176938, “Virtual screening and optimization yield low-nanomolar inhibitors of the tautomerase activity of Plasmodium falciparum macrophage migration inhibitory factor” (J Med Chem, 2012)
